The record followed here is ChEMBL document CHEMBL4364256, “Design, synthesis and biological evaluation of antimicrobial diarylimine and -amine compounds targeting the interaction between the bacterial NusB and NusE proteins” (Eur J Med Chem, 2019).

For data set [1], the system named is Acinetobacter baumannii. Nature of the data set: Antimicrobial activity against Acinetobacter baumannii ATCC 19606 incubated for 20 hrs by microdilution method. It is filed as functional. The note with it: ATCC 19606 = CIP 70.34 = JCM 6841, 20 h. In outline:
(§1)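 Broth microdilution MIC testing done following CLSI guidelines.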

Data set [2] concerns Staphylococcus aureus. Nature of the data set: Growth inhibition of Staphylococcus aureus ATCC 25923 at 1/4 times MIC preincubated for 24 hrs followed by replating on agar plate and measured after overnight incubation by time-kill assay. It is filed as functional, organism-based.
In data set [3] the test system is Staphylococcus aureus. Nature of the data set: microbe, parasite or virus in culture. The note with it: ATCC 29213, 20 h.
Data set [4] has as its system Staphylococcus aureus. In words: Bacteriostatic activity against Staphylococcus aureus ATCC 25923 at 1 to 4 times MIC preincubated for up to 24 hrs followed by replating on agar plate measured after overnight incubation by time-kill assay. The data set is classed as functional, organism-based.
The test system of data set [5] is Bacillus subtilis. In words: Inhibition of N-terminal LgBiT-fused Bacillus subtilis NusB expressed in Escherichia coli BL21(DE3)pLysS interaction with C- terminal SmBiT-fused Bacillus subtilis NusE expressed in Escherichia coli BL21(DE3)pLysS at 100 uM preincubated for 10 mins followed by NusE addition and measured after 10 mins by nano-glo luciferase assay relative to control. In outline: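 NusB and NusE were mixed 1:1 at 1 µM in PBS, with compound at 100 µM. The read-out was percent inhibition of the NusB-NusE interaction.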

Data set [6] deals with Streptococcus pneumoniae. In words: Antimicrobial activity against Streptococcus pneumoniae ATCC 49619 incubated for 20 hrs by microdilution method. The data set is classed as functional. The note with it: ATCC 49619, 20 h. In outline: as §1
The nature of data set [7]: microbe, parasite or virus in culture. The note with it: Enterobacter cloacae, ATCC 13047, 20 h.
The test system of data set [8] is Pseudomonas aeruginosa. Nature of the data set: Antimicrobial activity against Pseudomonas aeruginosa ATCC 27853 incubated for 20 hrs by microdilution method. The data set is classed as functional. The note with it: ATCC 27853, 20 h. In outline:
as §1

In data set [9] the test system is Enterococcus faecium. In words: Antimicrobial activity against Enterococcus faecium ATCC 19433 incubated for 20 hrs by microdilution method. It is filed as functional. The note with it: ATCC 19433, 20 h. In outline:
as §1

Data set [10] has as its system Staphylococcus aureus. Nature of the data set: microbe, parasite or virus in culture. The note with it: ATCC 25923, 20 h.
Data set [11] in a line: Apparent permeability across apical to basolateral side in human Caco2 cells by LC-MS/MS analysis. The data set is classed as ADME, cell-based. The note with it: Caco-2.
Data set [12] relates to Staphylococcus aureus. In words: Antimicrobial activity against CA-methicillin-resistant Staphylococcus aureus W47 ST30 incubated for 20 hrs by microdilution method. It is filed as functional. The note with it: W47 ST30, 20 h. In outline:
(§2)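 MIC determined by microdilution following Clinical & Laboratory Standards Institute (CLSI) guidelines, read in µg/mL, against a panel of hospital- and community-acquired MRSA strains.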

Data set [13] relates to Streptococcus agalactiae. Nature of the data set: Antimicrobial activity against Streptococcus agalactiae ATCC 12386 incubated for 20 hrs by microdilution method. The data set is classed as functional. The note with it: ATCC 12386, 20 h. In outline: as §1
Data set [14] concerns Staphylococcus aureus. In words: Antimicrobial activity against CA-methicillin-resistant Staphylococcus aureus W48 ST217 incubated for 20 hrs by microdilution method. The note with it: W48 ST217, 20 h.
The subject of data set [15] is Streptococcus pyogenes. Nature of the data set: Antimicrobial activity against Streptococcus pyogenes ATCC 19615 incubated for 20 hrs by microdilution method. The data set is classed as functional. The note with it: ATCC 19615, 20 h. In outline:
as §1

The test system of data set [16] is Staphylococcus aureus. Nature of the data set: Antimicrobial activity against CA-methicillin-resistant Staphylococcus aureus W46 ST59 incubated for 20 hrs by microdilution method. The note with it: W46 ST59, 20 h.
Data set [17] deals with Staphylococcus aureus. Nature of the data set: Antimicrobial activity against Staphylococcus aureus ATCC BAA44 incubated for 20 hrs by microdilution method. The data set is classed as functional. The note with it: ATCC BAA44, 20 h. In outline:
as §2

In data set [18] the test system is Staphylococcus aureus. Nature of the data set: Antimicrobial activity against Staphylococcus aureus ST239 incubated for 20 hrs by microdilution method. The note with it: CN79, 20 h. It is filed as functional. In outline:
as §2

Data set [19] deals with Staphylococcus aureus. In words: Antimicrobial activity against Staphylococcus aureus ST22 11B086169 incubated for 20 hrs by microdilution method. The data set is classed as functional. The note with it: ST22 11B086169, 20 h. In outline:
as §2

In data set [20] the test system is Staphylococcus aureus. In words: Antimicrobial activity against Staphylococcus aureus HA W235 ST5 incubated for 20 hrs by microdilution method. It is filed as functional. The note with it: HA W235 ST5, 20 h. In outline:
as §2

Data set [21] deals with Staphylococcus aureus. In words: Antimicrobial activity against Staphylococcus aureus USA300/ST8 incubated for 20 hrs by microdilution method. The note with it: USA300 ST8, 20 h.
Data set [22] can be described thus: Antimicrobial activity against Staphylococcus saprophyticus ATCC 15305 incubated for 20 hrs by microdilution method. The data set is classed as functional, Staphylococcus saprophyticus subsp. saprophyticus. The note with it: ATCC 15305, 20 h. In outline:
as §1

Data set [23] deals with Enterococcus casseliflavus. Nature of the data set: Antimicrobial activity against Enterococcus casseliflavus ATCC 25788 incubated for 20 hrs by microdilution method. The data set is classed as functional. The note with it: ATCC 25788, 20 h. In outline:
as §1

For data set [24], the system named is Staphylococcus aureus. Nature of the data set: Antimicrobial activity against Staphylococcus aureus ATCC BAA43 incubated for 20 hrs by microdilution method. The data set is classed as functional. The note with it: ATCC BAA43, 20 h. In outline:
as §2

Data set [25] relates to Staphylococcus epidermidis. In words: Antimicrobial activity against Staphylococcus epidermidis ATCC 12228 incubated for 20 hrs by microdilution method. The data set is classed as functional. The note with it: ATCC 12228, 20 h. In outline:
as §1

The test system of data set [26] is Staphylococcus aureus. Nature of the data set: Antimicrobial activity against CA-methicillin-resistant Staphylococcus aureus W45 ST59 incubated for 20 hrs by microdilution method. The note with it: W45 ST59, 20 h.
The subject of data set [27] is Staphylococcus aureus. In words: Antimicrobial activity against CA-methicillin-resistant Staphylococcus aureus W4 ST338 incubated for 20 hrs by microdilution method. The note with it: W4 ST338, 20 h. The data set is classed as functional. In outline:
as §2

The test system of data set [28] is Erythrocyte. In words: Hemolytic activity against human erythrocytes at 0.1 to 10 ug/ml incubated for 45 mins. The data set is classed as ADME, cell-based. The note with it: 0.75 h. In outline:
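Hemolysis was tested on human blood cells with compound at 0.1, 1 and 10 µg/mL, judged against a nonhemolytic cut-off value.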

Data set [29] relates to Staphylococcus aureus. Nature of the data set: Antimicrobial activity against Staphylococcus aureus HA W231 ST45 incubated for 20 hrs by microdilution method. The note with it: HA W231 ST45, 20 h. The data set is classed as functional. In outline: as §2

In brackets after ≈: the same amount, converted by molar mass. Activity calls are given as the source filed them.

As for `C#Cc1cccc(/N=C/c2cc([N+](=O)[O-])ccc2O)c1`, the MIC in data set [1] was 64 mg/L (≈ 240 µM); in data set [3], 16 mg/L (≈ 60.1 µM); in data set [6] it was 16 mg/L (≈ 60.1 µM); in data set [7] it was over 256 mg/L; in [8], over 256 mg/L; in data set [9] it was over 256 mg/L. For the same molecule, the MIC in [10] is 8 mg/L (≈ 30 µM). The “growth inhibition (GI)” value in data set [2] is “Active”. Moreover, the result in [4] was Active. Also, in data set [5], the inhibition worked out at 85.3%.
Take `O=[N+]([O-])c1ccc(O)c(CNc2cccc(Cl)c2)c1`: the Papp A→B in data set [11] stood at 149 nm/s. Also, the MIC turned out to be 8 mg/L (≈ 28.7 µM) in data set [12]; 32 mg/L (≈ 115 µM) in data set [13]; 128 mg/L (≈ 459 µM) in data set [1]; 8 mg/L (≈ 28.7 µM) in data set [14]; 16 mg/L (≈ 57.4 µM) in [15]; 8 mg/L (≈ 28.7 µM) in data set [16]. For the same molecule, the MIC in data set [17] stood at 8 mg/L (≈ 28.7 µM); in data set [18], 16 mg/L (≈ 57.4 µM); in [19], 4 mg/L (≈ 14.4 µM); in data set [20], 8 mg/L (≈ 28.7 µM); in data set [21], 8 mg/L (≈ 28.7 µM); in data set [3], 4 mg/L (≈ 14.4 µM). Besides, the MIC in [22] is 16 mg/L (≈ 57.4 µM); in [6], 8 mg/L (≈ 28.7 µM); in [7] it was 256 mg/L (≈ 919 µM); in data set [8] it was over 256 mg/L; in [23], 32 mg/L (≈ 115 µM); in data set [9] it was 32 mg/L (≈ 115 µM). The MIC in data set [24] is 4 mg/L (≈ 14.4 µM); in data set [25], 8 mg/L (≈ 28.7 µM); in data set [26], 8 mg/L (≈ 28.7 µM); in data set [27], 8 mg/L (≈ 28.7 µM); in data set [29] it was 8 mg/L (≈ 28.7 µM); in [10], 4 mg/L (≈ 14.4 µM). In [5], the inhibition came to 34.9%. Also, the Activity result in [28] is given as “Non-Toxic”.
